Source: ChEMBL document CHEMBL1137411, “Development of small-molecule cyclin D1-ablative agents” (J Med Chem, 2006)
Calls of active or inactive are those of the source. The rule behind the calls is not given here.

Assays:
MCF7 [1] = assay: Repression of cyclinD1 level in MCF7 cells at 7.5 uM relative to control; type: functional, Homo sapiens
Outline: (§1)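 MCF-7 cells exposed for 72 h in 5% FBS-supplemented medium over 2.5-7.5 µM. Lysates were run on 10% SDS-PAGE and immunoblotted for cyclin D1 with ECL detection. Band intensity was quantified by densitometry, normalized to β-actin and expressed relative to DMSO control (100%).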

MCF7 [2] = assay: Repression of cyclinD1 level in MCF7 cells at 5 uM relative to control; type: functional, Homo sapiens; outline: as §1
MCF7 [3] = assay: Repression of cyclinD1 level in MCF7 cells at 2.5 uM relative to control; type: functional, Homo sapiens; outline: as §1
MCF7 [4] = assay: Antiproliferative activity against MCF7 cells by MTT assay; type: functional, cell-based; conditions: Homo sapiens
Outline: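 MCF-7 cells seeded in DMEM/Ham's F-12 with 10% FBS for 24 h, then exposed to test agents in DMSO (final 0.1%) in 5% FBS medium. Vehicle controls got matching DMSO. Medium replaced with 0.5 mM MTT in 10% FBS RPMI 1640 for 2 h at 37 °C, and reduced dye solubilized in DMSO. Six replicates.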

MCF7 [5] = assay: Repression of cyclinD1 level in MCF7 cells after 72 hrs; type: functional, cell-based; conditions: Homo sapiens, MCF7, 72 h; outline: as §1
MCF7 [6] = assay: Repression of cyclinD1 level in MCF7 cells at 10 uM; type: functional, cell-based; conditions: Homo sapiens

SMILES | Activity (MCF7 [1]) [%] | Activity (MCF7 [2]) [%] | Activity (MCF7 [3]) [%] | IC50 (MCF7 [4]) [µM] | IC50 (MCF7 [5]) [µM] | Activity (MCF7 [6])
C=CCOc1c(C)c(C)c2c(c1C)CCC(C)(COc1ccc(/C=C3\SC(=O)NC3=O)cc1OCC)O2 (stereo not given) | 75 | 87 | 107 |  |  | 
Cc1c(C)c2c(c(C)c1O)CCC(C)(COc1ccc(/C=C3\SC(=O)NC3=O)cc1)O2 (stereo not given) |  |  |  | 55 |  | 
C=CCOc1c(C)c(C)c2c(c1C)CCC(C)(COc1ccc(/C=C3\SC(=O)NC3=O)cc1C)O2 (stereo not given) | 8 | 24 | 84 |  |  | 
COc1cc(/C=C2\SC(=O)NC2=O)ccc1OCC1(C)CCc2c(C)c(OCC=C(C)C)c(C)c(C)c2O1 (stereo not given) | 54 | 78 | 95 |  |  | 
CC(C)=CCOc1c(C)c(C)c2c(c1C)CCC(C)(COc1ccc(/C=C3\SC(=O)NC3=O)cc1C)O2 (stereo not given) | 27 | 56 | 89 |  |  | 
Cc1c(C)c2c(c(C)c1OCc1ccccc1)CCC(C)(COc1ccc(/C=C3\SC(=O)NC3=O)cc1)O2 (stereo not given) | 12 | 42 | 85 |  |  | 
C=CCOc1c(C)c(C)c2c(c1C)CCC(C)(COc1ccc(/C=C3\SC(=O)NC3=O)cc1OC)O2 (stereo not given) | 1 | 5 | 34 |  | 2.5 | 
CCCCOc1c(C)c(C)c2c(c1C)CCC(C)(COc1ccc(/C=C3\SC(=O)NC3=O)cc1C(F)(F)F)O2 (stereo not given) |  |  |  |  | 6 | 
CCCCOc1c(C)c(C)c2c(c1C)CCC(C)(COc1ccc(CC3SC(=O)NC3=O)cc1C(F)(F)F)O2 (stereo not given) |  |  |  |  | 9 | 
CC(C)=CCOc1c(C)c(C)c2c(c1C)CCC(C)(COc1ccc(/C=C3\SC(=O)NC3=O)cc1-c1ccc(F)cc1)O2 (stereo not given) | 85 | 92 | 87 |  |  | 
CC(C)=CCOc1c(C)c(C)c2c(c1C)CCC(C)(COc1ccc(/C=C3\SC(=O)NC3=O)cc1Br)O2 (stereo not given) | 53 | 84 | 96 |  |  | 
C=CCOc1c(C)c(C)c2c(c1C)CCC(C)(COc1cccc(/C=C3\SC(=O)NC3=O)c1)O2 (stereo not given) | 75 | 92 | 84 |  |  | 
Cc1c(C)c2c(c(C)c1OC(=O)CCC(=O)O)CCC(C)(COc1ccc(/C=C3\SC(=O)NC3=O)cc1)O2 (stereo not given) | 76 | 98 | 115 |  |  | 
Cc1c(C)c2c(c(C)c1OC/C=C/c1ccccc1)CCC(C)(COc1ccc(/C=C3\SC(=O)NC3=O)cc1)O2 (stereo not given) | 43 | 65 | 92 |  |  | 
CC(C)=CCOc1c(C)c(C)c2c(c1C)CCC(C)(COc1ccc(/C=C3\SC(=O)NC3=O)cc1)O2 (stereo not given) | 5 | 21 | 76 |  |  | 
C=CCOc1c(C)c(C)c2c(c1C)CCC(C)(COc1ccc(/C=C3\SC(=O)NC3=O)cc1Br)O2 (stereo not given) | 105 | 98 | 102 |  |  | 
CC(C)=CCOc1c(C)c(C)c2c(c1C)CCC(C)(COc1ccc(/C=C3\SC(=O)NC3=O)cc1F)O2 (stereo not given) | 64 | 87 | 95 |  |  | 
C=CCOc1c(C)c(C)c2c(c1C)CCC(C)(COc1ccc(/C=C3\SC(=O)NC3=O)cc1)O2 (stereo not given) | 2 | 42 | 45 |  | > 5 | 
CCOc1cc(/C=C2\SC(=O)NC2=O)ccc1OCC1(C)CCc2c(C)c(OCC=C(C)C)c(C)c(C)c2O1 (stereo not given) | 54 | 84 | 107 |  |  | 
C=CCOc1c(C)c(C)c2c(c1C)CC[C@](C)(COc1ccc(/C=C3\SC(=O)NC3=O)cc1OC)O2 |  |  |  |  |  | Active
C=CCOc1c(C)c(C)c2c(c1C)CC[C@@](C)(COc1ccc(/C=C3\SC(=O)NC3=O)cc1OC)O2 |  |  |  | 5 |  | 
